Data published in ChEMBL document CHEMBL4251598, “Development of novel bis-pyrazole derivatives as antitumor agents with potent apoptosis induction effects and DNA damage” (Eur J Med Chem, 2018).
Activity calls are given as the source filed them.

Columns and labels:
[1] = test system: Mus musculus; experiment: Acute toxicity in ICR mouse assessed as mouse mortality level at 200, ip measured on day 1 to 3 days post dose; type: organism-based; conditions: in vivo
Outline: (§1)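 Female ICR mice, 10 per group, single intraperitoneal injection at 488.3, 390.6, 312.5, 250 or 200 mg/kg, or vehicle control. Survival, eating, drinking, body weight and activity were monitored for up to 14 days after dosing. MTD was defined as the highest dose giving no drug-related moribund state or death, with temporary body-weight loss within 20%. LD50 was calculated from mortality.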

[2] = test system: SMMC-7721; experiment: Induction of apoptosis in human SMMC7721 cells assessed as increase in cleaved caspase-3 expression at 3.2 uM after 72 hrs by Western blot analysis relative to control; type: functional, cell-based
Outline: (§2)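 Sub-confluent SMMC-7721 cells treated with vehicle, compound or ADM at indicated concentrations for 72 h. Lysed on ice in NP-40/deoxycholate/SDS buffer with PMSF and leupeptin. Up to 50 µg protein run on SDS-PAGE, transferred to PVDF and probed with specific antibodies; ECL detection. Bands quantified by densitometry relative to β-actin, mean ± SD of three experiments.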

[3] = test system: SMMC-7721; experiment: Antitumor activity against human SMMC7721 cells xenografted in BALB/c mouse assessed as tumor growth inhibition at 15 mg/kg, ip measured after 19 days relative to control; type: functional; conditions: SMMC-7721, ip, 456 h, read-out: TGI
Outline: (§3)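 Female BALB/c nude mice, 5-6 weeks old, inoculated subcutaneously with 10^6 SMMC-7721 cells. At 50-100 mm³ tumours, mice were randomized to ip compound (15 or 30 mg/kg), ADM (15 mg/kg) or vehicle, n = 6 per group. Caliper volume ½(L×W²) measured every 3 days to day 19, with body weight monitored. Tumours excised and weighed at the end.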

[4] = test system: SMMC-7721; experiment: Antitumor activity against human SMMC7721 cells xenografted in BALB/c mouse assessed as tumor growth inhibition at 30 mg/kg, ip measured after 19 days relative to control; type: functional; conditions: SMMC-7721, ip, 456 h, read-out: TGI; outline: as §3
[5] = test system: SMMC-7721; experiment: Induction of apoptosis in human SMMC7721 cells assessed as increase in cleaved PARP expression at 3.2 uM after 72 hrs by Western blot analysis relative to control; type: functional, cell-based; outline: as §2
[6] = test system: SMMC-7721; experiment: Induction of apoptosis in human SMMC7721 cells assessed as apoptotic cells at 3.2 uM after 72 hrs by FITC-Annexin-V/7AAD/propidium iodide staining based flow cytometry relative to control; type: functional
Outline: (§4)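 SMMC-7721 cells cultured overnight, then treated in triplicate with 0.2, 0.8 or 3.2 μM, vehicle, or ADM (3.2 μM) for 72 h. Stained with annexin V and PI (methods section: APC-annexin V/7-AAD) for 15 min at room temperature. Mean ± SD of three independent experiments.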

[7] = target: Cellular tumor antigen p53 (Homo sapiens) (UniProt P04637); experiment: Induction of p53 phosphorylation at Ser15 in human SMMC7721 cells after 72 hrs by Western blot analysis; type: cell-based
Outline: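 SMMC-7721 cells treated with vehicle, compound at 0.2, 0.8 or 3.2 μM, or ADM for 72 h. Lysates immunoblotted for H2AX pS139, p-p53 (Ser15), total p53 and β-actin, with ECL detection. Signals quantified by densitometry relative to β-actin, mean ± SD of three experiments.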

[8] = test system: SMMC-7721; experiment: Antiproliferative activity against human SMMC7721 cells after 72 hrs by MTT assay; type: functional, cell-based; conditions: SMMC-7721, 72 h
Outline: (§5)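 Cells in DMEM with 10% FBS, 10^4 cells/mL, adhered overnight at 37 °C, 5% CO2. Treated in triplicate with a range of concentrations for 72 h. MTT (5 mg/mL solution) added for the last 4 h, formazan dissolved in DMSO, absorbance read at 570 nm. IC50 calculated from percent inhibition. Mean ± SD of three independent experiments.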

[9] = test system: SMMC-7721; experiment: Antitumor activity against human SMMC7721 cells xenografted in ip dosed BALB/c mouse assessed as tumor growth inhibition measured every 3 days up to 19 days post dose; type: functional, organism-based; outline: as §3
[10] = test system: Mus musculus; experiment: Acute toxicity in ICR mouse assessed as mouse mortality level at 200 to 488.3 mg/kg, ip measured at 1 to 4 hrs post dose; type: organism-based; conditions: in vivo; outline: as §1
[11] = Acute toxicity in ICR mouse assessed as survival at 390.6 mg/kg, ip measured on day 14; type: organism-based; conditions: in vivo; outline: as §1
[12] = test system: SGC-7901; experiment: Potency index, ratio of 5-FU IC50 to compound IC50 for human SGC7901 cells; type: functional
[13] = Acute toxicity in ICR mouse assessed as survival at 250 mg/kg, ip measured on day 14; type: organism-based; conditions: in vivo; outline: as §1
[14] = test system: SMMC-7721; experiment: Antiproliferative activity against human SMMC7721 cells assessed as inhibition of cell proliferation at 25 uM after 72 hrs by MTT assay relative to control; type: functional; conditions: SMMC-7721, 72 h
Outline: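 Cells in DMEM with 10% FBS, plated at 10^4 cells/mL, adhered overnight. Treated at 25 μM for 72 h. MTT added for the last 4 h, formazan dissolved in DMSO, A570 read. Inhibition expressed as percent of untreated. Mean + SD from three separate measurements.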

[15] = Acute toxicity in ICR mouse assessed as survival at 488.3 mg/kg, ip measured on day 14; type: organism-based; conditions: in vivo; outline: as §1
[16] = test system: Mus musculus; experiment: Acute toxicity in ICR mouse assessed as mouse mortality level at 200 to 250 mg/kg, ip measured on day 4 post dose; type: organism-based; conditions: in vivo; outline: as §1
[17] = test system: SMMC-7721; experiment: Induction of apoptosis in human SMMC7721 cells assessed as increase in Bax expression after 72 hrs by Western blot analysis; type: functional, cell-based; outline: as §2
[18] = test system: Mus musculus; experiment: Acute toxicity in ICR mouse assessed as effect on drinking behaviour at 200 mg/kg, ip measured up to 14 days post dose; type: organism-based; conditions: in vivo, 336 h; outline: as §1
[19] = test system: HCT-116; experiment: Potency index, ratio of ADM IC50 to compound IC50 for human HCT116 cells; type: functional
[20] = test system: SGC-7901; experiment: Potency index, ratio of ADM IC50 to compound IC50 for human SGC7901 cells; type: functional
[21] = test system: SGC-7901; experiment: Antiproliferative activity against human SGC7901 cells after 72 hrs by MTT assay; type: functional, cell-based; conditions: SGC-7901, 72 h; outline: as §5
[22] = test system: SMMC-7721; experiment: Induction of apoptosis in human SMMC7721 cells assessed as increase in cleaved PARP expression at 0.2 to 3.2 uM after 72 hrs by Western blot analysis relative to control; type: functional, cell-based; outline: as §2
[23] = test system: L02; experiment: Cytotoxicity against human LO2 cells assessed as reduction in cell survival at 0.2 to 5 uM after 72 hrs by MTT assay; type: cell-based; conditions: l02, 72 h
Outline: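 LO2 normal liver cells in DMEM with 10% FBS, plated at 10^4 cells/mL, adhered overnight. Exposed to graded concentrations for 72 h alongside SMMC-7721. MTT added for the last 4 h, formazan dissolved in DMSO, A570 read. Percent inhibition, mean ± SD of three independent experiments.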

[24] = test system: SMMC-7721; experiment: Induction of apoptosis in human SMMC7721 cells assessed as apoptotic cells at 0.2 uM after 72 hrs by FITC-Annexin-V/7AAD/propidium iodide staining based flow cytometry relative to control; type: functional; outline: as §4
[25] = test system: Mus musculus; experiment: Acute toxicity in ICR mouse assessed as effect on animal activity at 200 mg/kg, ip measured up to 14 days post dose; type: organism-based; conditions: in vivo, 336 h; outline: as §1
[26] = test system: SMMC-7721; experiment: Potency index, ratio of 5-FU IC50 to compound IC50 for human SMMC7721 cells; type: functional

Sequence of Cellular tumor antigen p53 (Homo sapiens) (P04637 whole entry, looked up): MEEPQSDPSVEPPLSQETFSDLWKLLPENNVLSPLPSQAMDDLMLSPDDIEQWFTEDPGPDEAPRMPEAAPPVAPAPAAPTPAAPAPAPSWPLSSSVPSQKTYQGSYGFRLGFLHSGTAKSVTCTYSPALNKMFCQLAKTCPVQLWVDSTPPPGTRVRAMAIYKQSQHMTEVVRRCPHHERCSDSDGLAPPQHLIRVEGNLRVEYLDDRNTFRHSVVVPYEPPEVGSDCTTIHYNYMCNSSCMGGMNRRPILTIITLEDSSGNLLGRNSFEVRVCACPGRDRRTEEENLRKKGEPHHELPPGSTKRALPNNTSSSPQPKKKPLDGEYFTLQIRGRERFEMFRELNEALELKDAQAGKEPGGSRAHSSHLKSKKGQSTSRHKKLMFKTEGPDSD

SMILES: COc1ccc(Oc2c(/C=N\OCc3c(Cl)c(-c4ccc(Cl)cc4)nn3C)c(C)nn2C)cc1
- Activity [1]: Non-Toxic
- Activity [2]: Active
- inhibition in vivo at 15 mg/kg [3]: 44%
- inhibition in vivo at 30 mg/kg [4]: 65.3%
- Activity [5]: Active
- Activity [6]: 63.2%
- Activity [7]: Dose-dependent effect
- IC50 [8]: 0.76 µM
- TGI [9]: Dose-dependent effect
- Activity [10]: Non-Toxic
- survival at 14 day [11]: 40%
- Ratio IC50 [12]: 17 - 50
- survival at 14 day [13]: 70%
- inhibition at 25 µM [14]: 80%
- survival at 14 day [15]: 10%
- Activity [16]: Non-Toxic
- Activity [17]: Dose-dependent effect
- Activity [18]: Non-Toxic
- Ratio IC50 [19]: 2 - 3
- Ratio IC50 [20]: 2 - 3
- IC50 [21]: 2.01 µM
- Activity [22]: Active
- Activity [23]: Non-Toxic
- Activity [24]: 29.6%
- Activity [25]: Non-Toxic
- Ratio IC50 [26]: 17 - 50
